Experiments:
Caco-2 = assay: Cytotoxicity against human Caco-2 cells after 24 hrs by ATPLite assay; assay type: functional, cell-based; settings: Caco-2, 24 h
How it was run: (§1)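 Cells grown in appropriate medium were exposed to test compounds at five concentrations for 24 h (5% CO2). Viability was read as cellular ATP by ATPLite luciferase luminescence and quantified against an ATP standard curve. Samples were run in triplicate, and IC50 was calculated from the concentration series.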

MCF7 = assay: Cytotoxicity against human MCF7 cells after 24 hrs by ATPLite assay; assay type: functional, cell-based; settings: MCF7, 24 h; how it was run: as §1
HepG2 = assay: Cytotoxicity against human HepG2 cells after 24 hrs by ATPLite assay; assay type: functional, cell-based; settings: HepG2, 24 h; how it was run: as §1
[1] = Cytotoxicity against mouse P388D1 cells after 24 hrs by ATPLite assay; assay type: functional, cell-based; settings: P388D1, 24 h; how it was run: as §1
PC-3 = assay: Cytotoxicity against human PC3 cells after 24 hrs by ATPLite assay; assay type: functional, cell-based; settings: PC-3, 24 h; how it was run: as §1
NIH3T3 [2] = assay: Cytotoxicity against mouse 3T3 cells after 3 hrs by ATPLite assay; assay type: cell-based; settings: NIH3T3, 3 h
NIH3T3 [3] = assay: Inhibition of PGE2 production in calcium ionophore […] stimulated mouse 3T3 cells after 3 hrs; assay type: functional, cell-based; settings: NIH3T3, 3 h
How it was run: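 3T3 cells in DMEM with 10% FBS were seeded at 2 × 10^5 cells/mL, held ~20 h at 37 °C and 5% CO2, then given test substance (DMSO stock, 10 mg/mL) for 3 h. […] (5 mM DMSO stock) was added for 20 min. Supernatant PGE2 was measured by EIA, in triplicate, as % inhibition versus solvent-treated stimulated cells.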

Row | SMILES | IC50 (Caco-2) [µM] | IC50 (MCF7) [µM] | IC50 (HepG2) [µM] | IC50 [1] [µM] | IC50 (PC-3) [µM] | IC50 (NIH3T3 [2]) [µM] | IC50 (NIH3T3 [3]) [µM]
1 | COc1cc(/C=C/C(=O)CC(=O)/C=C/c2ccc(O)c(OC)c2)ccc1O [CURCUMIN] | 48.6 | 51.5 | 43.8 | 75.7 | 22.7 | – | –
2 | COc1ccc(C/C=C/CCCCc2ccc(O)cc2)cc1 | 44.8 | 56.9 | 40.6 | 117 | 23.6 | 52.8 | 34

Reference: ChEMBL document CHEMBL1157090, “Diarylheptanoid from Pleuranthodium racemigerum with in vitro prostaglandin E(2) inhibitory and cytotoxic activity” (J Nat Prod, 2010)
